Experimental findings from the RNAGym collection of RNA variant scans (doi:10.1126/science.aae0568) are described below.

Sequences and labels used below:
B1: tRNA (parent)
chain: GUUCCGUUGGCGUAAUGGUAACGCGUCUCCCUCCUAAGGAGAAGACUGCGGGUUCGAGUCCCGUACGGAACG

Variants at the floor of the assay were thinned out. Where only a bound is given, the exact number is not on record here.

The variants in this series derive from B1. Nature of the series: yeast fitness relative to wild type (ratio to wild type); higher = fitter; tRNA-Arg(CCU), competitive growth, 37 C, YPD. A digest of the protocol: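 Variants of the tRNA-Arg(CCU) gene, chemically synthesised with a 3% per-site mutation rate at 69 sites, were placed at the native genomic locus in Saccharomyces cerevisiae. The pooled strains were competed in YPD at 37°C for 24 hours in six parallel replicates. Gene amplicons from the start population and from each end population were read by 100-nucleotide paired-end sequencing. Darwinian fitness relative to wild type came from changes in genotype frequencies; genotypes needed ≥ 100 starting reads, and estimates < 0.5 were set to 0.5.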
Turning to A40G G48A A65C G67C, the yeast fitness is no more than 0.5.
With C4G C11A U19C G23C U47C, the yeast fitness was found to be 0.663.
Turning to C22U C30U U47A, the yeast fitness is no more than 0.5.
As to G10C C31A A37U G63A A65G, the yeast fitness was no more than 0.5.
Regarding C27G A37U, the yeast fitness was found to be 0.591.
As to A15U A20G C46G C61A, the yeast fitness is no more than 0.5.
As for C22U U32C G51A C61G, the yeast fitness was no more than 0.5.
Turning to C11A C62A C66U, the yeast fitness was found to be 0.629.
For U2C G18C G23C C33U G39A A43U C62A G63C, the yeast fitness stood at 0.851.
Take U13A C27U C31U: the yeast fitness turned out to be 0.673.
As to G51A A65U A69C, the yeast fitness is no more than 0.5.
As to G25C C33A A57U A69U, the yeast fitness amounted to 0.548.
Turning to U3C G12A G44C, the yeast fitness came to 0.546.
As to C27G A40U G68C, the yeast fitness is 0.523.
In the case of G12C A20U C22G G50A, the yeast fitness was no more than 0.5.
As to C4G C22G G67C, the yeast fitness was determined as 0.528.
Take A14C A36G A69C: the yeast fitness was no more than 0.5.
As to A14G C46A, the yeast fitness came to 0.873.
Turning to G12C A36C G50A, the yeast fitness was no more than 0.5.
U26C C60A: the yeast fitness was determined as 0.572.
As for G6C C27G U28C C62G, the figure is no more than 0.5; as for A15G A43U A69C, 0.8; as for C29A G58A C61G A70U, 0.642.
On to A42C C61U C62G, for which the yeast fitness is no more than 0.5.
Turning to C22G C30A A45G, the yeast fitness was no more than 0.5.
U28A C29A: the yeast fitness is 0.598.
For the variant U8G G41C, the yeast fitness is 0.657.
As for G17A C34A G52U, the figure is no more than 0.5.
As for C22U G38A, the figure is 0.748; as for U7C U19G C61G C62U, 0.514; as for G17C U47G C66U G67A A69U, no more than 0.5.
In the case of U26G C27U C49U C66U, the yeast fitness is 0.577.
For G25C C27A C30G, the yeast fitness is no more than 0.5.
With C34U G44C U47G, the yeast fitness was 0.659.
Regarding C29G C49G G51U A57G, the yeast fitness is no more than 0.5.
For U26G G51A A65G, the yeast fitness was 0.599.
Next, U3C G12A: 0.963.
Next, C27U C33U A36U A43G: no more than 0.5; C33A C34A: 0.621; G12A U19G U35C A40U C61A: no more than 0.5.
In the case of G12C U32G A40U A57U A65U, the yeast fitness is 0.568.
For the variant C27U G38A C66U, the yeast fitness was 0.623.
Take G12U G23A A36G G39A: the yeast fitness was no more than 0.5.
As to C29U U47C, the yeast fitness worked out at 0.923.
As for A37U C49A C66U, the figure is no more than 0.5.
On to U19C G50A C55A G63A C66A, for which the yeast fitness is no more than 0.5.
A20U C31A G41A: the yeast fitness was no more than 0.5.
In the case of A15G G23C A43G, the yeast fitness came out at 0.54.
As for C22U C66U A69C, the figure is 0.593; as for C4U A20U C29U, no more than 0.5; as for G9A A36G G67C, 0.664.
Consider G6A U16G A21G A40G A42U G67C, for which the yeast fitness was no more than 0.5.
Consider C11A C30G A45U C60A C62U, for which the yeast fitness was no more than 0.5.
In the case of A14U C29G, the yeast fitness was determined as 0.692.
A14U C29U: the yeast fitness worked out at 0.64.
In the case of U8C C27A, the yeast fitness is 0.791.
Consider U2G U13A C60U, for which the yeast fitness was found to be 0.816.
For C4A G10C A69C, the yeast fitness was no more than 0.5.
For the variant C4G U7G A36C A37C A57C C66U, the yeast fitness was no more than 0.5.
Next, C11U G50A: 0.81; A20U C46U: 0.995.
As for C5G C61U A69C, the yeast fitness was no more than 0.5.
Turning to A14U G18C C34U, the yeast fitness was no more than 0.5.
As to C11G A36G G52A, the yeast fitness is no more than 0.5.
As for C34G A40G C46G C49A U59C, the figure is 0.55; as for U35A A42C, 0.643; as for C11U C24G C27G G52A, 0.551.
For U2A C5U C11U A14U G17A A21C G38C C49A, the yeast fitness is no more than 0.5.
As for U2C G23A G38A G56C C61U, the figure is no more than 0.5.
With A37U A45C C46A, the yeast fitness came out at 0.598.
C46G A57C: the yeast fitness was determined as 0.61.
As for C4U U7A G50C, the figure is no more than 0.5; as for G6A C11A U19A A69U, 0.577; as for C4G U26A, 0.796.
For the variant U8A C24U U47C, the yeast fitness was determined as 0.575.
Consider C24A C27G C29A A70G, for which the yeast fitness is no more than 0.5.
U3C A14U A20C C24G C55U A69C: the yeast fitness was no more than 0.5.
Next, G38A C60U: 0.831.
As for C11G A20G U32A, the figure is no more than 0.5.
As for G10A C11A, the figure is 0.636.
Take A42C G50C: the yeast fitness turned out to be 0.548.
Next, U13A C27U U64C: 0.937.
As for C33A A57U, the figure is 0.564; as for A15G U28G A42U G48A G67A, no more than 0.5.
Turning to U2C C31G U35A, the yeast fitness was no more than 0.5.
As for C5U U32C A57C, the yeast fitness is 0.583.
As for G25A A57C, the figure is 0.697; as for G9C A14G U16G G23A C33A G44A C66U, no more than 0.5; as for G6A U26A C61A, no more than 0.5.
Consider C11U A14G C24G C27U G41A A42C G67C, for which the yeast fitness was no more than 0.5.
Take C5U U35A G48C C61U: the yeast fitness was 0.57.
Next, G18C G39C G50A: no more than 0.5; C5A C31U: 0.885.
Consider C5G C11A A14G G25C C29G C60A, for which the yeast fitness is no more than 0.5.
Consider C33U C55U, for which the yeast fitness was found to be 0.586.
Regarding C61U A69U, the yeast fitness worked out at 1.02.
Consider C4U C11U G44C C49U A70U, for which the yeast fitness was no more than 0.5.
As for C33A C34G C60A A70C, the yeast fitness is no more than 0.5.
For the variant G23C U28C C46G C62G, the yeast fitness is no more than 0.5.
For the variant C29G C55A A69U, the yeast fitness is no more than 0.5.
As for G48A U54C A69C, the yeast fitness came to 0.686.
G17C A20G C46A C60U: the yeast fitness is no more than 0.5.
As for C33U G50A G52C A65C, the figure is 0.564; as for C22U G23A G48A A65U, no more than 0.5; as for G17C G52C U64A, no more than 0.5.
Take G23A A37U C49G C55G: the yeast fitness was 0.556.
As for U28C C34U C55U C61A, the yeast fitness turned out to be 0.592.
On to A36C C46G G51A, for which the yeast fitness was no more than 0.5.
In the case of A14C A20G C27U U64A G67A, the yeast fitness was 0.566.
For U2G C31U G50A C60U, the yeast fitness is no more than 0.5.
In the case of A14C C30G A37G A45G U59C G67C, the yeast fitness is no more than 0.5.
Regarding U3C G48C C55A, the yeast fitness was determined as 0.541.
Turning to G9C A21G G44C U47C, the yeast fitness was no more than 0.5.
As to C4U A20C C30A C55A G67A, the yeast fitness was 0.53.
For the variant G9A G10A C31G G52A C62A, the yeast fitness is no more than 0.5.
As for U32G U35A G38C G51C C66U, the figure is 0.579; as for C29U U32C U35G A70U, no more than 0.5.
In the case of C11U G39C C62U G63C, the yeast fitness was no more than 0.5.
For U16G A20U G38A G67A A69U, the yeast fitness was no more than 0.5.
As to U19A C30G, the yeast fitness came out at 0.671.
As for C46G G51A, the figure is 0.766; as for U2A C46U A65G, 0.592.
As to A21C G25C U26G C62A, the yeast fitness is no more than 0.5.
As for A14C C55U, the figure is 0.645; as for C66G, 0.902.
Next, C31U C62G G68C: 0.507; C4U G10C A36U: 0.659; U3A C5G A14G C24A G51C G52C: no more than 0.5.
As for U3A C4U U8A G10A A21G C49G A57G G67U, the yeast fitness stood at 0.655.
Consider A21U A43G C62A, for which the yeast fitness is no more than 0.5.
In the case of C4U U7A C49U, the yeast fitness is 0.58.
On to U2A G25C A45U, for which the yeast fitness is 0.585.
In the case of A37U G52A, the yeast fitness came out at 0.534.
Regarding U3C A14G, the yeast fitness turned out to be 0.917.
For C46G C62G A69G, the yeast fitness was 0.733.
Consider U8C G44A C55U, for which the yeast fitness was no more than 0.5.
Turning to C5U A43U C66U, the yeast fitness is 0.68.
Consider G25C G63A, for which the yeast fitness was determined as 0.955.
For the variant C11U A45C C49U, the yeast fitness amounted to 0.765.
As for A40C C61A, the figure is 0.716; as for U54G C61U G67C, no more than 0.5; as for U35C G68A, 0.67.
For A14U A45C A69U, the yeast fitness worked out at 0.592.
With C29G C33G, the yeast fitness came to 0.59.
Consider C11G U13G A20C C27G C29A, for which the yeast fitness is no more than 0.5.
Next, G12C A20C: 0.699; G6A C27G: 0.758; U3C G17C: 0.78.
As for C4A A20U U28A C31U A65U, the yeast fitness was no more than 0.5.
As to U7A A36C A57C, the yeast fitness was no more than 0.5.
As for C11U C22U G44C, the yeast fitness is 0.553.
For the variant U26C C30U G44C G51A C61U, the yeast fitness is no more than 0.5.
Regarding G12A A20G A45U C49G A57U, the yeast fitness was no more than 0.5.
Next, C5U C22G C24A A57C: no more than 0.5; U26C U35G G50A C62U: no more than 0.5; U8C C34A C61G G68C: no more than 0.5.
U3G C55A: the yeast fitness was found to be 0.644.
With A20C C22U G39C, the yeast fitness is no more than 0.5.
Consider C4G U8C C60U G63C G68A, for which the yeast fitness is no more than 0.5.
As to U7G C46U, the yeast fitness is 0.987.
Regarding C11G A42U C49U C62U, the yeast fitness was no more than 0.5.
As for C11A U16C A21G G68A, the figure is no more than 0.5; as for U13C A14G C24G C49G A69G, no more than 0.5; as for C4G C27G, 0.816.
As for U3A C49U, the figure is 0.954; as for C5G U16A C31G C66G, no more than 0.5.
As to C30G A42G A45G, the yeast fitness is no more than 0.5.
